The source made the active and inactive calls. The rule behind the calls is not given here.
How the values were obtained:
[1] = biological target: Platelet-derived growth factor receptor alpha (Homo sapiens) (UniProt P16234); assay: Inhibition of PDGFRalpha phosphorylation at Y849 in human GISTT1 cells up to 10 uM after 2 hrs by Western blot analysis; format: cell-based
Summary of the method: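 Cells were washed in cold PBS, lysed in RIPA and immunoblotted for phospho and total proteins, including pPDGFRα Y849/PDGFRβ Y857 and β-actin.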

[2] = system: Mus musculus; assay: Toxicity in nu/nu mouse xenografted with human GISTT1 cells assessed as body weight change at 25 to 100 mg/kg/day administered through oral gavage after 21 days; format: organism-based; conditions: in vivo, 504 h
Summary of the method: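 Female nu/nu mice, 6 weeks old, injected subcutaneously in the right flank with 5 million GIST-T1 cells in PBS/Matrigel 1:1. At tumor volume 100–200 mm³, randomized to groups of six; daily oral gavage of 25, 50 or 100 mg/kg/d or vehicle (0.5% methylcellulose/0.4% Tween80 in water). Body weight measured daily, normalized to initial weight; mean ± SEM.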

[3] = biological target: Mast/stem cell growth factor receptor Kit (Homo sapiens) (UniProt P10721); assay: Inhibition of cKIT autophosphorylation at Y823 in human GISTT1 cells up to 10 uM after 2 hrs by Western blot analysis; format: cell-based
[4] = Tmax in Sprague-Dawley rat plasma at 1 mg/kg, iv; format: ADME, organism-based
Summary of the method: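 Male Sprague–Dawley rats, 8 weeks old, six in total, fasted overnight; compound dissolved in 5% DMSO/40% PEG400/55% saline (1 mg/mL dosing solution), given iv or orally. About 0.2 mL jugular blood taken with heparin at 1 min–8 h (iv) or 5 min–24 h (oral); plasma separated at 2–8 °C and stored at −80 °C before analysis.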

[5] = Antiproliferative activity against CHO cells assessed as reduction in cell viability after 72 hrs by celltiter-glo/CCK8 assay; format: cell-based, Cricetulus griseus; conditions: chinese hamster
Summary of the method: (§1)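 Cells were seeded at 1 to 3 × 10⁴ cells/mL with serial compound concentrations and incubated 72 h at 37 °C, 5% CO₂. Viability was read by CellTiter-Glo luminescence or CCK-8 absorbance (450/655 nm). GI50 values are from triplicate testing. GIST-T1 and CHO were grown in DMEM/10% FBS; GIST-882, GIST-48B and MV4-11 in IMDM/10% FBS; other lines in RPMI 1640/10% FBS.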

[6] = system: Mast/stem cell growth factor receptor Kit (Homo sapiens), P10721 [N822K]; assay: Inhibition of Tel-fused cKIT N822K mutant (unknown origin) transfected in mouse BAF3 cells assessed as decrease in cell proliferation after 72 hrs by celltiter-glo/CCK8 assay; format: cell-based
[7] = biological target: Mast/stem cell growth factor receptor Kit (Homo sapiens) (UniProt P10721); assay: Inhibition of Tel-fused cKIT L567P mutant (unknown origin) transfected in mouse BAF3 cells assessed as decrease in cell proliferation after 72 hrs by celltiter-glo/CCK8 assay; format: cell-based
[8] = Cell cycle arrest in human GISTT1 cells at 0.3 to 3 uM after 24 hrs by propidium iodide/RNase staining based flow cytometric analysis; format: functional
Summary of the method: (§2)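 Cells were then fixed in 70% cold ethanol at −20 °C overnight, stained with PI/RNase buffer and analysed by flow cytometry.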

[9] = system: Mast/stem cell growth factor receptor Kit (Homo sapiens), P10721 [D816V]; assay: Inhibition of Tel-fused cKIT D816V mutant (unknown origin) transfected in mouse BAF3 cells assessed as decrease in cell proliferation after 72 hrs by celltiter-glo/CCK8 assay; format: cell-based
Summary of the method: (§3)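 Stable BaF3 lines made by retroviral transduction with mutagenized TEL-KIT MSCV vectors, puromycin selection 48 h, then gradual IL-3 withdrawal until IL-3-independent; grown in RPMI 1640 with 10% FBS. Cells at 1 to 3 × 10⁴ cells/mL exposed to a concentration series for 72 h; viability read by CellTiter-Glo luminescence or CCK-8 absorbance (450/655 nm); GI50 from triplicate testing.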

[10] = Antiproliferative activity against cKIT dependent human GIST882 cells assessed as reduction in cell viability after 72 hrs by celltiter-glo/CCK8 assay; format: functional; conditions: GIST882, 72 h; summary of the method: as §1
[11] = Cell cycle arrest in human GIST882 cells at 0.3 to 3 uM after 48 hrs by propidium iodide/RNase staining based flow cytometric analysis; format: functional; summary of the method: as §2
[12] = biological target: Mast/stem cell growth factor receptor Kit (Homo sapiens) (UniProt P10721); assay: Inhibition of cKIT in human GISTT1 cells assessed as suppression of STAT5 phosphorylation at Y694 up to 10 uM after 2 hrs by Western blot analysis; format: cell-based
[13] = biological target: Macrophage colony-stimulating factor 1 receptor (Homo sapiens, UniProt P07333); assay: Inhibition of His-tagged recombinant human CSF1R expressed in baculovirus expression system after 1 hr by Z-lyte assay
[14] = system: Mast/stem cell growth factor receptor Kit (Homo sapiens), P10721 [V654A]; assay: Inhibition of Tel-fused cKIT V654A mutant (unknown origin) transfected in mouse BAF3 cells assessed as decrease in cell proliferation after 72 hrs by celltiter-glo/CCK8 assay; format: cell-based; summary of the method: as §3
[15] = AUC(0 to t) in Sprague-Dawley rat plasma at 1 mg/kg, iv; format: ADME, organism-based
Summary of the method: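 Male Sprague-Dawley rats, 8 weeks old, fasted overnight, dosed iv or orally. Formulation was 5% DMSO/40% PEG400/55% saline at 1 mg/mL. Blood (~0.2 mL) was drawn from the jugular vein into heparin. Sampling: iv at 1 min to 8 h; oral at 5 min to 24 h. Plasma was separated by centrifugation at 2−8 °C and stored at −80 °C.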

[16] = system: Mast/stem cell growth factor receptor Kit (Homo sapiens), P10721 [T670I]; assay: Inhibition of Tel-fused cKIT T670I mutant (unknown origin) transfected in mouse BAF3 cells assessed as decrease in cell proliferation after 72 hrs by celltiter-glo/CCK8 assay; format: cell-based; summary of the method: as §3
[17] = system: Mast/stem cell growth factor receptor Kit (Homo sapiens), P10721 [V559D,T670I]; assay: Inhibition of Tel-fused cKIT T670I/V559D double mutant (unknown origin) transfected in mouse BAF3 cells assessed as decrease in cell proliferation after 72 hrs by celltiter-glo/CCK8 assay; format: cell-based; summary of the method: as §3
[18] = biological target: Mast/stem cell growth factor receptor Kit (Homo sapiens) (UniProt P10721); assay: Inhibition of cKIT in human GISTT1 cells assessed as suppression of AKT phosphorylation at S473 up to 10 uM after 2 hrs by Western blot analysis; format: cell-based
[19] = system: MV4-11; assay: Antiproliferative activity against FLT3-ITD dependent human MV4-11 cells assessed as reduction in cell viability after 72 hrs by celltiter-glo/CCK8 assay; format: functional; conditions: MV4-11, 72 h; summary of the method: as §1
[20] = biological target: Mast/stem cell growth factor receptor Kit (Homo sapiens) (UniProt P10721); assay: Inhibition of cKIT in human GISTT1 cells assessed as suppression of ERK phosphorylation at T202/Y204 up to 10 uM after 2 hrs by Western blot analysis; format: cell-based
[21] = system: GISTT1; assay: Induction of apoptosis in human GISTT1 cells xenografted in nu/nu mouse at 25 to 100 mg/kg/day administered through oral gavage after 21 days by tunel assay; format: functional, organism-based
Summary of the method: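 Female nu/nu mice, 6 weeks old, received 5 × 10⁶ GIST-T1 cells in PBS/Matrigel (1:1) subcutaneously in the right flank. At 100−200 mm³, six mice per group were dosed daily by oral gavage at 25, 50 or 100 mg/kg/d in 0.5% methylcellulose/0.4% Tween80, or vehicle. Tumor volume was taken as (W²×L)/2, with body weight and tumor measured daily. Tumors were stained for Ki67 (IHC, 1:50 antibody) and by TUNEL.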

Sequence of Mast/stem cell growth factor receptor Kit (Homo sapiens) (P10721 whole entry, the tested form may be a part): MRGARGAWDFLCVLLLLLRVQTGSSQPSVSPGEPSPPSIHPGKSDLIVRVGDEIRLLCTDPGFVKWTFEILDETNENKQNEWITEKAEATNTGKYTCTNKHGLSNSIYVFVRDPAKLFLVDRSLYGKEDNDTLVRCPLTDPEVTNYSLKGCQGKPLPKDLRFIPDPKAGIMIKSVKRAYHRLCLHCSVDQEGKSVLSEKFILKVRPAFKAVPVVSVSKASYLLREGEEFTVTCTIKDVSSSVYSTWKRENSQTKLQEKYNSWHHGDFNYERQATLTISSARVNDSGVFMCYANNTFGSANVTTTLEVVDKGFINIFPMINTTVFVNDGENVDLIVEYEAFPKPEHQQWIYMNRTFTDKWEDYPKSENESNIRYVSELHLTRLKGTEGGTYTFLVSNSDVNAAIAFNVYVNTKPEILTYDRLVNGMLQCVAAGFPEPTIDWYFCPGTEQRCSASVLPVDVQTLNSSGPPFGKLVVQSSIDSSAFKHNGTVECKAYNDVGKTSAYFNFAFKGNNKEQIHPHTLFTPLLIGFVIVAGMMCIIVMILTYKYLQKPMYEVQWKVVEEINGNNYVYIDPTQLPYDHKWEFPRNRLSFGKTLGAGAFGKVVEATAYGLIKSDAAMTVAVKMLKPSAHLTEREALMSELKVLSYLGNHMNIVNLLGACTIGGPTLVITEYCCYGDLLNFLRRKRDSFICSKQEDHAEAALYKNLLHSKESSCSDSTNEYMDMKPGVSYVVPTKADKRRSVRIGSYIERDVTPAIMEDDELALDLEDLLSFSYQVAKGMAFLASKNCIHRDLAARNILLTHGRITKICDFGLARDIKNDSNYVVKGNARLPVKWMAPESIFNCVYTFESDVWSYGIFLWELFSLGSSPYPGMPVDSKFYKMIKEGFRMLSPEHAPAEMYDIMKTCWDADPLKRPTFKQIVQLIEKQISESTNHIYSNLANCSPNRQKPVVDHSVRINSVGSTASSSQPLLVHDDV
Sequence of Platelet-derived growth factor receptor alpha (Homo sapiens) (P16234 whole entry): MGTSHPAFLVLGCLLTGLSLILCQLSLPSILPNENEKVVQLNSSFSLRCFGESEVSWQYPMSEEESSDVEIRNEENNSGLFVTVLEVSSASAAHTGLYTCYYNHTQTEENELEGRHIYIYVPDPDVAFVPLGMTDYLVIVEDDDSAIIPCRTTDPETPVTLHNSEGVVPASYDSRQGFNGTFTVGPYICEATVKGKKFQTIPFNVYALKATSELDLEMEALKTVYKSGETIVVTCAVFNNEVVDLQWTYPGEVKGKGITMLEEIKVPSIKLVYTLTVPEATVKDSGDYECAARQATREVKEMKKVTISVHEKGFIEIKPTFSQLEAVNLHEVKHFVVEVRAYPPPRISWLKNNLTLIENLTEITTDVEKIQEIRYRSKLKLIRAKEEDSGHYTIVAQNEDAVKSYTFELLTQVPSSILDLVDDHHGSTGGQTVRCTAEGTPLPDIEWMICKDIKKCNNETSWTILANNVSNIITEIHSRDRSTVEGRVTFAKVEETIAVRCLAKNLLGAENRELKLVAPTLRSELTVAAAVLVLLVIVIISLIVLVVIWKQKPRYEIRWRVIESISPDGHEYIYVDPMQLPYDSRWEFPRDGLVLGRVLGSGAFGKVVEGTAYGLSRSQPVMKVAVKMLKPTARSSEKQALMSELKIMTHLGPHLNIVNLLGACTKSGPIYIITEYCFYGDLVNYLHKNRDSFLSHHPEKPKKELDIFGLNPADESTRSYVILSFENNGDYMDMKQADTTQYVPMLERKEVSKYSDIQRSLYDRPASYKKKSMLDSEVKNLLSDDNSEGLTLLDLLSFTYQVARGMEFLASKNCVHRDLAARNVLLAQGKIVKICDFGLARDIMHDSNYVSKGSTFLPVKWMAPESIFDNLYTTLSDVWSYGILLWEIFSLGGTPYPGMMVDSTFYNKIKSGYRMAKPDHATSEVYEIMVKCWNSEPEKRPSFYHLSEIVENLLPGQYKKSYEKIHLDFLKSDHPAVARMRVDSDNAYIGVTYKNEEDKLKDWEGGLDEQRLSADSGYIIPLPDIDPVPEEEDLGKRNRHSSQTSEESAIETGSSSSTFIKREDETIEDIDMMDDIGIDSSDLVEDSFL
Sequence of Mast/stem cell growth factor receptor Kit (Homo sapiens), P10721 [V559D,T670I] (P10721 whole entry V559D/T670I, the tested form may be a part): as the sequence (P10721 whole entry, the tested form may be a part) above, with V559D, T670I counted along it
Sequence of Macrophage colony-stimulating factor 1 receptor (P07333 whole entry, the tested form may be a part): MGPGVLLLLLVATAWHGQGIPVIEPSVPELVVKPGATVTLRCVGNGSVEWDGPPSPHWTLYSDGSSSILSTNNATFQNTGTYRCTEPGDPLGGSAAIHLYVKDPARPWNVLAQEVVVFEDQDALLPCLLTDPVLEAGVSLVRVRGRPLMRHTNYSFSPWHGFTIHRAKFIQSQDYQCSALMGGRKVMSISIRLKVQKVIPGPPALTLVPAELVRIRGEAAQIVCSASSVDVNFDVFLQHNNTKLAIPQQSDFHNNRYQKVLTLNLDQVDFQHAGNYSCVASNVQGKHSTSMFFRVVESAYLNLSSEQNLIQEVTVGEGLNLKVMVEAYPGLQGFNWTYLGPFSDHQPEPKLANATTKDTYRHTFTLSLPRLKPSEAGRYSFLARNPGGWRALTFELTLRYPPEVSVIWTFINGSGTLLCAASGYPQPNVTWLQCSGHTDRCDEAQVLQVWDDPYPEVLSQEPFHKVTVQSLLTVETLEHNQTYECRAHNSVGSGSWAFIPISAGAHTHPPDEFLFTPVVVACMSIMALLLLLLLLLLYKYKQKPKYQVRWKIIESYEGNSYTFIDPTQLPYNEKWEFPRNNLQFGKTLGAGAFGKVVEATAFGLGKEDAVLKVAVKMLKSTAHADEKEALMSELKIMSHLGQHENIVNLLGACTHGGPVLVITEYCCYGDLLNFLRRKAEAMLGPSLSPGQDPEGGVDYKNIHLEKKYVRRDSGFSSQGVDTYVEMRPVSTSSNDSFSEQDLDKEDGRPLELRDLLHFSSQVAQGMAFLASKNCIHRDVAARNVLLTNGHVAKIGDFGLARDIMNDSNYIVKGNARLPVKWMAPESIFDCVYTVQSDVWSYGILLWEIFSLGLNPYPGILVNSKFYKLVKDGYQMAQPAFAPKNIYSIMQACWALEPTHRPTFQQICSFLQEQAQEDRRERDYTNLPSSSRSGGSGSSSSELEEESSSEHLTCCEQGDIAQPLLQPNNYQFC
Sequence of Mast/stem cell growth factor receptor Kit (Homo sapiens), P10721 [V654A] (P10721 whole entry V654A, the tested form may be a part): as the sequence (P10721 whole entry, the tested form may be a part) above, with V654A counted along it
Sequence of Mast/stem cell growth factor receptor Kit (Homo sapiens), P10721 [N822K] (P10721 whole entry N822K, the tested form may be a part): as the sequence (P10721 whole entry, the tested form may be a part) above, with N822K counted along it
Sequence of Mast/stem cell growth factor receptor Kit (Homo sapiens), P10721 [D816V] (P10721 whole entry D816V, the tested form may be a part): as the sequence (P10721 whole entry, the tested form may be a part) above, with D816V counted along it
Sequence of Mast/stem cell growth factor receptor Kit (Homo sapiens), P10721 [T670I] (P10721 whole entry T670I, the tested form may be a part): as the sequence (P10721 whole entry, the tested form may be a part) above, with T670I counted along it

inhibition [1]: Active | inhibition [3]: Active | Tmax [4]: 1.02 min | GI50 [6]: 1060 nM | GI50 [7]: 150 nM | GI50 [9]: > 10 µM | inhibition [12]: Active | IC50 [13]: 133 nM | GI50 [14]: 1030 nM | AUC(0-t) [15]: 198 ng·h/mL | GI50 [16]: 8.24 µM | GI50 [17]: 5.31 µM | inhibition [18]: Active | GI50 [19]: > 10 µM | inhibition [20]: Active
SMILES: Cc1ccc(NC(=O)c2cccc(C(F)(F)F)c2)cc1OC1CCN(C(=O)c2ccncc2)CC1
Activity [2]: Non-toxic | GI50 at 72 h [5]: > 10 µM | Activity [8]: Active | GI50 [10]: 43 nM | Activity [11]: Active | Activity [21]: Active

Reference: ChEMBL document CHEMBL3808357, “Discovery of N-(3-((1-Isonicotinoylpiperidin-4-yl)oxy)-4-methylphenyl)-3-(trifluoromethyl)benzamide (CHMFL-KIT-110) as a Selective, Potent, and Orally Available Type II c-KIT Kinase Inhibitor for Gastrointestinal Stromal Tumors (GISTs)” (J Med Chem, 2016)
